Six compounds from ChEMBL document CHEMBL3875191, “Enhanced potency of bivalent small molecule gp41 inhibitors” (Bioorg Med Chem, 2017) can be followed below.

In general, IC50 refers to the concentration that inhibits the measured activity by half. Low values mean higher potency, high ones lower potency. The IC90 is the point of the concentration-response curve where the effect stands at 90%. A lower IC90 goes with greater potency. In general, Ki refers to a measure of affinity in units of concentration, obtained from inhibition or displacement. In general, Kd refers to the free concentration of one partner at which half of the binding sites on the other are occupied at equilibrium, for simple one-to-one binding. By CC50 is commonly meant the concentration at which the toxic effect on the cells reaches its halfway point.

Data set [1] is described as follows: (§1) Inhibition of HIV1 3B gp41-induced virus-cell fusion between HIV1 3B to MAGI cells expressing CXCR4-tropic treated 3 hrs post infection measured after 48 hrs by beta-galactosidase based chemiluminescence assay. The conditions noted are these: Human immunodeficiency virus 1, 3B.
Data set [2] deals with MAGI. The data set is described as §1. The following applies: Human immunodeficiency virus 1.
Data set [3] is described as follows: Inhibition of fluorescently labeled C-terminal HR2 probe peptide binding to wild type HIV-1 Fe(env2.0)3 peptide model of gp41 hydrophobic pocket assessed as inhibition constant for second binding interaction at compound to protein ratio of 1:2 by fluorescence assay. Also noted: species or system Human immunodeficiency virus 1.
A short description of data set [4]: Ratio of Kd for wild type HIV-1 Fe2(env2.0)3 peptide model of gp41 hydrophobic pocket assessed as dissociation constant for first binding interaction to Ka for wild type HIV-1 Fe2(env2.0)3 peptide model of gp41 hydrophobic pocket assessed as association constant for first binding interaction. Also noted: species or system Human immunodeficiency virus 1.
Data set [5] can be described thus: Inhibition of fluorescently labeled C-terminal HR2 probe peptide binding to wild type HIV-1 Fe(env2.0)3 peptide model of gp41 hydrophobic pocket assessed as inhibition constant for first binding interaction at compound to protein ratio of 1:2 by fluorescence assay. Also noted: species or system Human immunodeficiency virus 1.
Data set [6] is described as follows: (§2) Inhibition of HIV1 Ba-L gp41-induced virus-cell fusion between HIV1 Ba-L to MAGI cells expressing CCR5-tropic treated 3 hrs post infection measured after 48 hrs by beta-galactosidase based chemiluminescence assay. The conditions noted are these: Human immunodeficiency virus 1, Ba-L.
For data set [7], the system named is MAGI. Described as §2. The following applies: Human immunodeficiency virus 1.
The test system of data set [8] is Human immunodeficiency virus 1. Nature of the data set: Binding affinity to wild type HIV-1 Fe2(env2.0)3 peptide model of gp41 hydrophobic pocket at compound to peptide ratio of 1:1 by surface plasmon resonance assay. Put shortly:
(§3)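 CM5 chip activated with EDC/NHS then PDEA; FeII(envC)3 (bpy-HR1 peptide ending in D-Cys, 5 µM in 25 mM Tris-acetate pH 7.0) coupled by disulfide. Blocked with L-cysteine, then washed with 1 mM ferrous ammonium sulfate. Reference surface lacked receptor. Analytes run at 0.098–50 µM in 20 mM Hepes, 150 mM NaCl, pH 7.0, 1% DMSO. Association 60 s, dissociation 300 s, DMSO bracketing. Kinetics fit to Langmuir 1:1 and 1:2 models.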
Background: Surface plasmon resonance follows binding to a sensor surface in real time, without labels.

The nature of data set [9]: Inhibition of fluorescently labeled C-terminal HR2 probe peptide binding to wild type HIV-1 Fe(env2.0)3 peptide model of gp41 hydrophobic pocket at compound to protein ratio of 1:1 by fluorescence assay. Also noted: species or system Human immunodeficiency virus 1.
Data set [10] is described as follows: Cytotoxicity against human HL2/3 cells assessed as decrease in cell viability by alamar blue/presto blue assay. Type of data set: toxicity, cell-based. Put shortly:
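Cell viability read with resazurin reagent (Alamar Blue or Presto Blue) under the same culture conditions as cell-cell fusion. TZM-bl targets (25,000/well, cultured overnight) with serially diluted compound, plus 50,000 HL2/3 effectors/well. 6 h in reduced-serum medium, 1% DMSO final.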
For orientation: Alamar Blue is a resazurin reagent that responds to reducing activity.

Data set [11] in a line: (§4) Inhibition of HIV1 gp41-induced cell-cell fusion between HXB2 viral envelope expressing human HL2/3 cells to CXCR4-tropic expressing TZM-bl cells after 6 hrs by LTR luciferase reporter gene assay. It counts as cell-based. The following applies: Human immunodeficiency virus 1, HL2/3, 6 h. In a few lines:
(§5)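 TZM-bl target cells (CD4, CCR5, CXCR4; HIV-1 LTR-driven firefly luciferase) at 25,000/well, cultured overnight, then given serially diluted inhibitor. 50,000 HL2/3 effector cells (HXB2 Env, Tat, Rev) were added and fusion ran 6 h in reduced-serum medium with 1% DMSO final. Luciferase was read, with 1% DMSO controls with and without HL2/3, in triplicate.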
Background: A reporter such as luciferase makes a cellular process visible.

Data set [12] has as its system Human immunodeficiency virus 1. Put plainly: Binding affinity to wild type HIV-1 HXB2 Fe2(env2.0)3 peptide model of gp41 hydrophobic pocket at <10 uM by surface plasmon resonance assay. In a few lines:
as §3

The subject of the next data set is HL2/3. Described as §4. The conditions noted are these: Human immunodeficiency virus 1. It counts as cell-based. Put shortly:
as §5

In data set [13] the test system is Human immunodeficiency virus 1. Nature of the data set: Binding affinity to wild type HIV-1 HXB2 Fe2(env2.0)3 peptide model of gp41 hydrophobic pocket at >10 uM by surface plasmon resonance assay. In a few lines: as §3

Activity calls are given as the source filed them. The calls are words filed in the database; no cut-off is given here.

Consider `O=C(CCC(=O)Nc1ccc(C(=O)N[C@@H](Cc2c[nH]c3ccccc23)C(=O)O)cc1OCCc1c[nH]c2ccccc12)NCCOCCOCCOCCNC(=O)CCC(=O)Nc1ccc(C(=O)N[C@@H](Cc2c[nH]c3ccccc23)C(=O)O)cc1OCCc1c[nH]c2ccccc12`, for which the figures for the IC50 in data set [1], in data set [6] and in data set [11] were 3.8 µM, 3.6 µM and 0.6 µM, respectively. For the same compound, the IC90 in the data set on MAGI [2] was 70 µM; in the data set with MAGI [7], over 100 µM. Moreover, the Ki in [3] was 0.2 µM; in data set [5], 20 µM; in data set [9], 1 to 2.3 µM. For the same compound, in data set [4], the Kd turned out to be 32 µM. Further, the RUmax in data set [8] turned out to be 160. Moreover, in data set [10], the CC50 was over 100 µM.

Turning to `O=C(CCC(=O)Nc1ccc(C(=O)N[C@@H](Cc2c[nH]c3ccccc23)C(=O)O)cc1OCc1ccc(Cl)cc1)NCCOCCOCCOCCNC(=O)CCC(=O)Nc1ccc(C(=O)N[C@@H](Cc2c[nH]c3ccccc23)C(=O)O)cc1OCc1ccc(Cl)cc1`, the IC50 in [1] is 5.1 µM; in data set [11] it was 0.4 µM. Besides, the Kd in data set [4] was determined as 43 µM. Moreover, the RUmax in data set [8] turned out to be 157. Moreover, the Ki in data set [9] is 5.3 to 8.5 µM. Further, the CC50 in [10] is over 100 µM.

As to `Nc1ccc(C(=O)N[C@@H](Cc2c[nH]c3ccccc23)C(=O)O)cc1OCCc1c[nH]c2ccccc12`, the concentration for half-maximal inhibition (IC50) in data set [1] is over 50 µM; in data set [6] it was over 50 µM; in data set [11], 22 µM. The IC90 is over 50 µM in the data set with MAGI [2], over 50 µM in the data set with MAGI [7] and 80 µM in the data set with HL2/3. Moreover, the outcome in data set [12] and in [13] was Active. The RUmax in [8] was found to be 59. Further, in data set [9], the Ki was determined as 7.2 µM. In [10], the CC50 is over 50 µM.

`O=C(CCc1c[nH]c2ccccc12)NCCCCCC(=O)Nc1ccc(C(=O)N[C@@H](Cc2c[nH]c3ccccc23)C(=O)O)cc1OCc1ccc(Cl)cc1`: the figures for the IC50 in [1], in data set [6] and in data set [11] were 14.3 µM, 13 µM and 2.2 µM, respectively. Moreover, the IC90 in the data set on MAGI [2] is 27.1 µM; in the data set on MAGI [7], 26.5 µM. Besides, the RUmax in data set [8] was determined as 93. Besides, the Ki in [9] is 3.4 µM. The CC50 in data set [10] was over 100 µM.

As to `O=C(CCc1c[nH]c2ccccc12)NCCCCCC(=O)Nc1ccc(C(=O)N[C@@H](Cc2c[nH]c3ccccc23)C(=O)O)cc1OCCc1c[nH]c2ccccc12`, the IC50 in data set [1] amounted to 17.3 µM; in [6], 13.7 µM; in [11] it was 1.3 µM. For the same compound, the IC90 came out at 30.5 µM in the data set on MAGI [2] and 31.1 µM in the data set with MAGI [7]. In addition, the RUmax in [8] was 95. In addition, the Ki in data set [9] worked out at 1.2 µM. The CC50 in [10] was over 100 µM.

As to `Nc1ccc(C(=O)N[C@@H](Cc2c[nH]c3ccccc23)C(=O)O)cc1OCc1ccc(Cl)cc1`, the RUmax in data set [8] amounted to 56. Further, the inhibition constant Ki in [9] came to 15 µM. Besides, the CC50 in [10] is over 50 µM. The compound further registered an IC50 in data set [11] of 24 µM.
